Experimental data taken from ChEMBL document CHEMBL3632558, “Synthesis, antimycobacterial and antibacterial activity of l-[(1R,2S)-2-fluorocyclopropyl]naphthyridone derivatives containing an oxime-functionalized pyrrolidine moiety” (2015).
Values after ≈ are worked out from the molar mass of the structure shown.

What follows are compounds tested on Mycobacterium tuberculosis (assay: Antimycobacterial activity against multidrug-resistant Mycobacterium tuberculosis 6133 by alamar blue assay).
Assay type: functional
In short: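 Microplate Alamar Blue Assay; MIC is the lowest concentration giving ≥90% reduction in fluorescence relative to the mean of replicate bacterium-only controls. MDR strain 6133 is resistant to isoniazid and rifampicin.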

Point of comparison: `NCC1CN(c2nc3c(cc2F)c(=O)c(C(=O)O)cn3[C@@H]2C[C@@H]2F)C/C1=N\OCc1ccc(F)cc1` (stereo partly specified), MIC90 0.043 µg/mL (≈ 0.0857 µM). Against it:
- CO[C@H]1/C=C/O[C@@]2(C)Oc3c(C)c(O)c4c(O)c(c(/C=N/N5CCN(C)CC5)c(O)c4c3C2=O)NC(=O)/C(C)=C\C=C\[C@H](C)[C@H](O)[C@@H](C)[C@@H](O)[C@@H](C)[C@H](OC(C)=O)[C@@H]1C [RIFAMPIN] — higher, > 40 µg/mL
- Cc1ccc(CO/N=C2\CN(c3nc4c(cc3F)c(=O)c(C(=O)O)cn4[C@@H]3C[C@@H]3F)CC2CN)cc1 (stereo partly specified) — within 1.5-fold, 0.03 µg/mL (≈ 0.0603 µM)
- NCC1CN(c2nc3c(cc2F)c(=O)c(C(=O)O)cn3[C@@H]2C[C@@H]2F)C/C1=N\OCc1ccccc1 (stereo partly specified) — 2.9-fold higher, 0.125 µg/mL (≈ 0.259 µM)
- NCC1CN(c2nc3c(cc2F)c(=O)c(C(=O)O)cn3[C@@H]2C[C@@H]2F)C/C1=N\OCc1ccc2c(c1)OCO2 (stereo partly specified) — within 1.5-fold, 0.054 µg/mL (≈ 0.102 µM)
- NNC(=O)c1ccncc1 [ISONIAZID] — 93-fold higher, 4 µg/mL (≈ 29.2 µM)
